Results collected from several papers.
Compare with care: the assays were run in different laboratories. pIC50: −log10 of the molar value.
Cell line: MCF7
Effect on: cell growth or viability

CC[C@H](C)[C@@H]([C@@H](CC(=O)N1CCC[C@H]1[C@H](OC)[C@@H](C)C(=O)N[C@H](C)[C@@H](O)c1ccccc1)OC)N(C)C(=O)[C@@H](NC(=O)[C@@H](NC)C(C)C)C(C)C
pIC50 (CCK-8): 7.97

Fc1ccc2c(-c3nc(Cc4ccccc4)cs3)nn(Cc3ccc(Cl)cc3Cl)c2c1
pIC50 (48 h): 4.48

N.N.[Cl][Pt][Cl]
pIC50 (MTT; 48 h): 5.00

N.N.[Cl][Pt][Cl]
pIC50 (MTT; 72 h): 4.21

c1ccc([Se][Au]=[c]2n(C3CCCCC3)ccn2C2CCCCC2)cc1
pIC50 (crystal violet): 6.00

CC(=O)c1c(C)c2cnc(Nc3ccc(C4CCN(CCS(C)(=O)=O)CC4)cn3)nc2n(C2CCCC2)c1=O
pIC50 (ATP luminescence; 72 h): 6.85

Cc1ccc(CNC(=O)c2cn(Cc3ccc(Cl)cc3)c3ccc(Oc4ccccc4)cc3c2=O)cc1
pIC50 (MTT; 24 h): < 3.30

COc1c(C)c2c(c(O)c1C/C=C(\C)CCC(=O)O)C(=O)OC2
pIC50: 6.13

O=C(NCc1ccc(C(F)(F)F)cc1)c1cn(Cc2ccc(F)cc2)c2ccc(Oc3ccccc3)cc2c1=O
pIC50 (MTT; 48 h): 3.74

CC(=O)N[C@H]1[C@@H](O[C@@H]2O[C@H](C[C@@H](O)[C@H]3O[C@@H](n4ccc(=O)[nH]c4=O)[C@H](O)[C@@H]3O)[C@H](O)[C@H](O)[C@H]2NC(=O)/C=C/CCCCCCCCCC(C)C)O[C@H](CO)[C@@H](O)[C@@H]1O
pIC50 (WST-1): 6.28

O=C(NCc1ccc(F)cc1)c1cn(Cc2ccc(F)cc2)c2ccc(Oc3ccccc3)cc2c1=O
pIC50 (MTT; 48 h): 3.49

N.N.[Cl][Pt][Cl]
pIC50 (MTT): 4.34

O=C(NCc1ccc(Cl)cc1)c1cn(Cc2ccc(Cl)cc2)c2ccc(Oc3ccccc3)cc2c1=O
pIC50 (MTT; 24 h): 3.32

CC[C@@]1(O)C(=O)OCc2c1cc1n(c2=O)Cc2cc3ccccc3nc2-1
pIC50 (SRB; 48 h): 7.17

C#CCn1c(C(=O)/C=C/c2ccc(F)cc2)nc2ccccc21
pIC50 (LDH; 48 h): 5.61

O=C(NCc1ccc(C(F)(F)F)cc1)c1cn(Cc2ccc(Cl)cc2)c2ccc(Oc3ccccc3)cc2c1=O
pIC50 (MTT; 48 h): 3.96
